Assay results from ChEMBL document CHEMBL5034006, “Lead Optimization of 3,5-Disubstituted-7-Azaindoles for the Treatment of Human African Trypanosomiasis” (J Med Chem, 2021).

Experiments:
[1] = Intrinsic clearance in human liver microsomes assessed per mg protein by LC-MS/MS analysis; assay type: ADME, Microsome
[2] = Intrinsic clearance in rat hepatocytes assessed per million cells by LC-MS/MS analysis; assay type: ADME, cell-based, Hepatocyte
[3] = Half life in mouse plasma; assay type: ADME, cell-free
[4] = Half life in mouse liver microsomes; assay type: ADME, Microsome
[5] = Cmax in Balb/c mouse at 10 mg/kg, ip measured after 1 hr by LC-MS/MS analysis; assay type: ADME, organism-based; parameters: route intraperitoneal, dose 10 mg/kg, time 1 hrs; details: in vivo
Method in brief: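 BALB/c mice (n=3) received a single 10 mg/kg intraperitoneal dose. Retro-orbital blood samples were taken at 0.083, 0.25, 0.5, 1, 2, 4, 8 and 24 h post-dose, and plasma levels were quantified by LC-MS-MS. Cmax is the mean of the three animals, read from the plasma concentration–time profile.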

[6] = Tmax in Balb/c mouse at 10 mg/kg, ip by LC-MS/MS analysis; assay type: ADME, organism-based; details: in vivo
Method in brief: (§1)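 BALB/c mice, n=3, single 10 mg/kg intraperitoneal dose. Blood (50 μL) taken by retro-orbital bleed at 0.083, 0.25, 0.5, 1, 2, 4, 8 and 24 h post-dose. Plasma levels measured by LC-MS-MS. Brain and plasma levels from sparse sampling at 0.5 and 4 h; LLOQ 9.77 ng/mL.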

[7] = Drug level in Balb/c mouse brain at 10 mg/kg, ip measured after 0.5 hrs by LC-MS/MS analysis; assay type: ADME, organism-based; details: in vivo, BLD = below limit of detection; method in brief: as §1
[8] = Permeability in human Caco2 cells; assay type: ADME, cell-based; details: caco-2

CLint [1] [µL/min/mg]	Compound	also measured
130	Cn1cc(-c2cnc3occ(-c4cccc(C#N)c4)c3c2)cn1	
300	Cn1cc(-c2c[nH]c3ncc(-c4cccc(C#N)c4)cc23)cn1	
160	N#Cc1cccc(-c2c[nH]c3ncc(-c4ccncc4)cc23)c1	
150	Cn1cc(-c2cnc3[nH]cc(-c4cncc(C#N)c4)c3c2)cn1	
17	CN1CCC(n2cc(-c3cnc4[nH]cc(-c5cccc(C#N)c5)c4c3)cn2)CC1	
290	N#Cc1cccc(-c2c[nH]c3ncc(-c4cn[nH]c4)cc23)c1	
290	Cn1cc(-c2cnc3[nH]cc(-c4cccc(N)c4)c3c2)cn1	
> 300	COc1cccc(-c2c[nH]c3ncc(-c4cnn(C)c4)cc23)c1	
250	Cc1nn(C)cc1-c1cnc2[nH]cc(-c3cccc(C#N)c3)c2c1	
190	Cn1cc(-c2cnc3[nH]cc(-c4cccc(C#N)c4)c3c2)cn1	
110	Cn1cc(-c2cnc3[nH]cc(-c4cccc(F)c4)c3c2)cn1	
51	Cn1cc(-c2cnc3[nH]cc(-c4ccc(C#N)cc4)c3c2)cn1	
190	Cn1cc(-c2ccc3[nH]cc(-c4cccc(C#N)c4)c3c2)cn1	
300	Cn1cc(-c2cnc3[nH]cc(-c4ccc5[nH]ccc5c4)c3c2)cn1	
190	Cn1cc(-c2cnc3[nH]cc(-c4ccnc(C#N)c4)c3c2)cn1	
180	Cn1cc(-c2cnc3c(c2)c(-c2cccc(C#N)c2)cn3C)cn1	
15	Cc1ccc(S(=O)(=O)n2cc(-c3cccc(C#N)c3)c3cc(-c4cnn(C)c4)cnc32)cc1	
15	Cn1cc(Nc2cnc3[nH]cc(-c4cccc(C#N)c4)c3c2)cn1	
14	Cn1cc(-c2cnc3[nH]cc(-c4cccc([N+](=O)[O-])c4)c3c2)cn1	
64	Cn1cc(-c2cnc3[nH]cc(-c4ccc(F)c(C#N)c4)c3c2)cn1	
210	Cc1c(-c2cnn(C)c2)cnc2[nH]cc(-c3cccc(C#N)c3)c12	
30	CS(=O)(=O)c1ccc(-c2cnc3[nH]cc(-c4cccc(C#N)c4)c3c2)cc1	

The remaining lines, values behind:

Compound	CLint [1] [µL/min/mg]	also measured
N#Cc1cccc(-c2c[nH]c3ncc(-c4cnn(C5CCNCC5)c4)cc23)c1	< 3	CLH [2]: 19 µL/min; t1/2 [3]: > 2 h; t1/2 [4]: 0.567 h; Cmax [5]: 4413.3 ng/mL; Tmax [6]: 1 h; Drug uptake [7]: Bld; permeability [8]: Permeable
Cn1cc(-c2cnc3[nH]cc(C4CCNCC4)c3c2)cn1	3	
CC(C)(C)OC(=O)N1CCC(n2cc(-c3cnc4[nH]cc(-c5cccc(C#N)c5)c4c3)cn2)CC1	91	
Cn1cc(-c2cnc3[nH]cc(C4CCN(C(=O)OC(C)(C)C)CC4)c3c2)cn1	300	
Cn1cc(-c2cnc3[nH]cc(-c4ccncc4)c3c2)cn1	39	
CC(C)(C)OC(=O)N1CCN(c2cnc3[nH]cc(-c4cccc(C#N)c4)c3c2)CC1	94	
N#Cc1cccc(-c2c[nH]c3ncc(-c4cncnc4)cc23)c1	31	
CS(=O)(=O)c1ccc(Nc2cnc3[nH]cc(-c4cccc(C#N)c4)c3c2)cc1	33	
N#Cc1cccc(-c2c[nH]c3ncc(-c4cnn(C5CCOCC5)c4)cc23)c1	46	
Cn1cc(-c2cnc3[nH]cc(-c4cccnc4)c3c2)cn1	90	
N#Cc1cccc(-c2c[nH]c3ncc(N4CCCCC4)cc23)c1	300	
Cn1cc(-c2cnc3[nH]cc(-c4ccc(C(=O)O)cc4)c3c2)cn1	< 3	
Cn1cc(-c2cnc3[nH]cc(-c4ccccc4)c3c2)cn1	200	
Cn1cc(-c2cnc3[nH]cc(C4CCCN(C(=O)OC(C)(C)C)C4)c3c2)cn1 (configuration not stated)	> 300	
Cn1cc(-c2cnc3[nH]cc(C4CCNC4)c3c2)cn1 (configuration not stated)	< 3	
Cc1nn(C)c(C)c1-c1cnc2[nH]cc(-c3cccc(C#N)c3)c2c1	300	
Cc1ccc(-c2c[nH]c3ncc(-c4cnn(C)c4)cc23)cc1	130	
c1nc2[nH]cc(C3CCCNC3)c2cc1-c1cnn(C2CCOCC2)c1 (configuration not stated)	< 3	
N#Cc1cccc(-c2n[nH]c3ncc(-c4cnn(C5CCOCC5)c4)cc23)c1	42	

Compound	CLint [1] [µL/min/mg]	also measured
Cn1cc(-c2cnc3[nH]cc(-c4ccc(C(N)=O)cc4)c3c2)cn1	14	
c1cc(-c2c[nH]c3ncc(-c4cnn(C5CCOCC5)c4)cc23)ccn1	29	
Cn1cc(-c2cnc3[nH]cc(C4CCCNC4)c3c2)cn1 (configuration not stated)	< 3	
Cn1cc(-c2cnc3[nH]cc(C4CCN(C(=O)OC(C)(C)C)C4)c3c2)cn1 (configuration not stated)	180	
CS(=O)(=O)N1CCN(c2cnc3[nH]cc(-c4cccc(C#N)c4)c3c2)CC1	32	
Cn1cc(-c2cnc3[nH]cc(-c4ccc(F)cc4)c3c2)cn1	130	
Cn1cc(-c2cnc3[nH]cc(-c4ccc(O)cc4)c3c2)cn1	50	
Cn1cc(-c2cnc3[nH]ccc3c2)cn1	> 300	
CN1CCCN(c2cnc3[nH]cc(-c4cccc(C#N)c4)c3c2)CC1	82	
Cn1cc(-c2cnc3[nH]cc(-c4ccc(F)c(F)c4)c3c2)cn1	90	
Cn1cc(-c2cnc3[nH]cc(-c4ccc(Cl)c(Cl)c4)c3c2)cn1	51	
Cn1cc(-c2cnc3[nH]cc(-c4ccccc4C#N)c3c2)cn1	200	
Cn1cc(-c2cnc3[nH]cc(-c4ccccc4F)c3c2)cn1	150	
Cn1cc(-c2cnc3[nH]cc(-c4ccc5nonc5c4)c3c2)cn1	88	
N#Cc1cccc(-c2c[nH]c3ncc(N4CCCC4)cc23)c1	50	
Cn1cc(-c2cnc3[nH]cc(-c4cc(F)cc(C#N)c4)c3c2)cn1	91	
Cn1cc(-c2cnc3[nH]cc(-c4ccc(Cl)cc4)c3c2)cn1	57	
COc1ccc(-c2c[nH]c3ncc(-c4cnn(C)c4)cc23)cc1	180	
CN1CCN(c2cnc3[nH]cc(-c4cccc(C#N)c4)c3c2)CC1	44	
